Test results: article PMC4230422 (Journal of Experimental & Clinical Cancer Research : CR, 2014)
Each block holds one compound with its values, some of them ahead of it.

Columns and labels:
VM-CUB1 [1] = assay: CellTiter-Glo ATP cell viability assay, VM-CUB1; type: cell-based, human; conditions: VM-CUB1, 72 h of HDAC8 inhibitor treatment
In short: (§1)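 UCCs kept in DMEM GlutaMAX-I plus 10% FCS at 37°C, 5% CO2. Cells seeded in 96-well plates and grown 24 h, then given one treatment at the indicated inhibitor concentrations (10 mM DMSO stock) or DMSO for 72 h. Viable cells read as total cellular ATP by CellTiter-Glo luminescence. IC50 and dose-response curves fitted by non-linear regression.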

SW-1710 [2] = assay: CellTiter-Glo ATP cell viability assay, SW-1710; type: cell-based, human; conditions: SW-1710, 72 h of HDAC8 inhibitor treatment
In short: as §1

RT-112 [3] = assay: CellTiter-Glo ATP cell viability assay, RT-112; type: cell-based, human; conditions: RT-112, 72 h of HDAC8 inhibitor treatment
In short: as §1

639-V [4] = assay: CellTiter-Glo ATP cell viability assay, 639-V; type: cell-based, human; conditions: 72 h of HDAC8 inhibitor treatment
In short: as §1

UM-UC-3 [5] = assay: CellTiter-Glo ATP cell viability assay, UM-UC-3; type: cell-based, human; conditions: UM-UC-3, 72 h of HDAC8 inhibitor treatment
In short: as §1

[6] = tested on: Normal Uroepithelial Control; assay: CellTiter-Glo ATP cell viability assay, normal uroepithelial control; type: cell-based, human; conditions: 72 h of HDAC8 inhibitor treatment
In short: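 Normal urothelial cells isolated from ureters after nephrectomy, grown in keratinocyte serum-free medium with 0.25 ng/ml EGF and 12.5 μg/ml bovine pituitary extract. Seeded in 96-well plates for 24 h, then treated once with the indicated inhibitor concentrations (10 mM DMSO stock) or DMSO for 72 h. Read by CellTiter-Glo total-ATP luminescence. IC50 from non-linear regression.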

VM-CUB1 [7] = assay: Colony forming assay, VM-CUB1; type: cell-based, human; conditions: VM-CUB1, 72 h treatment at IC50 concentrations
In short: (§2)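 After a single 72 h inhibitor or DMSO treatment, cells were replated at 500 to 1,000 cells per well in 6-well plates and grown 10 days. Then PBS-washed, fixed briefly in 50% methanol and 10 min in 100% methanol, and Giemsa-stained. Colony number and size measured by image analysis against the DMSO control.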

[8] = tested on: urothelial cancer cell lines (UCCs); assay: CellTiter-Glo ATP cell viability assay, urothelial cancer cell line panel; type: cell-based, human; conditions: 72 h inhibitor treatment
In short: as §1

SW-1710 [9] = assay: Colony forming assay, SW-1710; type: cell-based, human; conditions: SW-1710, 72 h treatment at IC50 concentrations
In short: as §2

RT-112 [10] = assay: Colony forming assay, RT-112; type: cell-based, human; conditions: RT-112, 72 h treatment at IC50 concentrations
In short: as §2

639-V [11] = assay: Colony forming assay, 639-V; type: cell-based, human; conditions: 72 h treatment at IC50 concentrations
In short: as §2

UM-UC-3 [12] = assay: Colony forming assay, UM-UC-3; type: cell-based, human; conditions: UM-UC-3, 72 h treatment at IC50 concentrations
In short: as §2

VM-CUB1 [13] = assay: Wound healing migration assay, VM-CUB1; type: cell-based, human; conditions: VM-CUB1, IC50 concentrations, especially after 6 - 12 h
UM-UC-3 [14] = assay: Wound healing migration assay, UM-UC-3; type: cell-based, human; conditions: UM-UC-3, IC50 concentrations, especially after 6 - 12 h
[15] = tested on: thymidylate synthase (TS); assay: Western blot of thymidylate synthase in UCCs; type: cell-based, human; conditions: inhibitor IC50, 72 h
p21 = assay: Western blot of p21 in UCCs; type: cell-based, human
acetylated α-tubulin = assay: Western blot of acetylated α-tubulin in UCCs; type: cell-based, human; conditions: all cell lines, inhibitor IC50, 72 h
[16] = tested on: urothelial cancer cell lines (UCCs); assay: Cell cycle analysis by flow cytometry; type: cell-based, human; conditions: for G1-fraction / G2/M-arrest: VM-CUB1, SW-1710, 639-V and UM-UC-3 cells, inhibitor IC50, 72 h; for sub-G1 fraction: VM-CUB1 and SW-1710, inhibitor IC50, 72 h
In short: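 UCCs grown in DMEM GlutaMAX-I with 10% FCS at 37°C and 5% CO2. One inhibitor dose was given 24 h after seeding (10 mM DMSO stock), with DMSO as solvent control and the pan-HDAC inhibitor SAHA (2.5 μM). After 72 h, attached and floating cells were stained in PI buffer (50 μg/ml PI, 0.1% sodium citrate, 0.1% Triton X-100) and run on flow cytometry. Sub-G1 counted as apoptotic.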

[17] = tested on: acetylated histone H3 and H4; assay: Western blot of histone H3 and H4 acetylation; type: cell-based, human; conditions: for H4 acetylation: 639-V, inhibitor IC50, 72 h
In short: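 Histone acetylation checked after 72 h inhibitor or DMSO treatment. 1 μg of each sample run on 15% SDS-PAGE and transferred to PVDF. Probed for acetylated H3 (1:2,000), total H3 (1:1,000), acetylated H4 (1:1,000) and total H4 (1:500). Blocking in 5% milk/TBST, primary 1 h at room temperature or overnight at 4°C, HRP-conjugated secondaries.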

HDAC1, HDAC2 and HDAC3 = assay: Expression of other class I HDACs; type: cell-based, human; conditions: SW-1710 and VM-CUB1 cells, inhibitor IC50, 72 h, western blot
HDAC6 = conditions: in vitro; cited from earlier work
PARP = assay: Western blot of PARP cleavage in UCCs; type: cell-based, human; conditions: SW-1710, inhibitor IC50, 72 h
[18] = VM-CUB1, SW-1710 and UM-UC-3 cells
[19] = SW-1710 and 639-V, inhibitor IC50, 72 h

IC50 (SW-1710 [2]): ≥ 50 µM
SMILES: O=C(NO)c1cccc2ccccc12 [Compound 2, 1-napthohydroxamic acid, reference compound]
IC50 (VM-CUB1 [1]): ≥ 50 µM
IC50 (RT-112 [3]): ≥ 50 µM
IC50 (RT-112 [3]; listed as c2): > 50 µM
IC50 (639-V [4]): ≥ 50 µM
IC50 (UM-UC-3 [5]): ≥ 50 µM
IC50 [6]: ≥ 50 µM
clonogenic growth (VM-CUB1 [7]): inhibited clonogenicity

IC50 (SW-1710 [2]): 20.8 µM
SMILES: O=C(/C=C/Cc1cccc2ccccc12)NO [Compound 5, δ-naphtyl-trans 2-butenoil hydroxamic acid]
IC50 (VM-CUB1 [1]): 18.7 µM
IC50 (RT-112 [3]): 9.7 µM
IC50 (RT-112 [3]; listed as c5): ~9.7 µM
IC50 (639-V [4]): 12.6 µM
IC50 (UM-UC-3 [5]): 18.9 µM
IC50 [6]: 24.2 µM
viability of all UCCs [8]: significantly reduced
clonogenic growth (VM-CUB1 [7]): completely abolished
clonogenic growth (SW-1710 [9]): no effect
clonogenic growth (RT-112 [10]): moderate reduction of colony numbers
clonogenic growth (639-V [11]): moderate reduction of colony numbers
clonogenic growth (UM-UC-3 [12]): moderate reduction of colony numbers
wound healing (relative scratch size) vs DMSO control (VM-CUB1 [13]): clear difference
wound healing (relative scratch size) vs DMSO control (UM-UC-3 [14]): clear difference
expression of thymidylate synthase (TS) ([15]; 639-V and RT-112 cells): No effects
expression of thymidylate synthase (TS) [15, 18]: weakly reduced
p21 expression (p21; [19]): decreased
acetylated α-tubulin (acetylated α-tubulin; listed as c5): strong increase
G1-fraction [16]: significant decrease
G2/M-arrest [16]: indications of a G2/M-arrest
sub-G1 fraction [16]: significant increase
H4 acetylation [17]: slight increase
protein expression of HDAC1 and HDAC2/3 (HDAC1, HDAC2 and HDAC3): slightly reduced
inhibition of HDAC6 (HDAC6): do not inhibit HDAC6 efficiently

IC50 (SW-1710 [2]): 18.8 µM
SMILES: O=C(NO)c1ccc(-c2cccc3ccccc23)cc1 [Compound 6, 4-naphtyl-benzoil hydroxamic acid]
IC50 (VM-CUB1 [1]): 16 µM
IC50 (RT-112 [3]): 9.1 µM
IC50 (RT-112 [3]; listed as c6): ~9.1 µM
IC50 (639-V [4]): 18.6 µM
IC50 (UM-UC-3 [5]): 18.2 µM
IC50 [6]: 10.2 µM
viability of all UCCs [8]: significantly reduced
clonogenic growth (VM-CUB1 [7]): most efficient
clonogenic growth (SW-1710 [9]): active
clonogenic growth (RT-112 [10]): active
clonogenic growth (639-V [11]): most efficient
clonogenic growth (UM-UC-3 [12]): most efficient
wound healing (relative scratch size) vs DMSO control (VM-CUB1 [13]): clear difference
wound healing (relative scratch size) vs DMSO control (UM-UC-3 [14]): clear difference
expression of thymidylate synthase (TS) ([15]; 639-V and RT-112 cells): No effects
expression of thymidylate synthase (TS) [15, 18]: weakly reduced
cleavage of PARP (PARP): Increased cleavage of PARP
p21 expression (p21; [19]): decreased
p21 expression (p21; UM-UC-3, inhibitor IC50, 72 h): decreased
acetylated α-tubulin (acetylated α-tubulin; listed as c6): strong increase
G1-fraction [16]: significant decrease
G2/M-arrest [16]: indications of a G2/M-arrest
sub-G1 fraction [16]: significant increase
H4 acetylation [17]: slight increase
protein expression of HDAC1 and HDAC2/3 (HDAC1, HDAC2 and HDAC3): slightly reduced
inhibition of HDAC6 (HDAC6): do not inhibit HDAC6 efficiently

SMILES: O=C(CCCCCCC(=O)Nc1ccccc1)NO [SAHA, suberoylanilide hydroxamic acid, reference compound]
histone H3 or H4 acetylation ([17]; SAHA control): led to a change
